Results from ChEMBL document CHEMBL4814057, “4-4-(Anilinomethyl)-3-[4-(trifluoromethyl)phenyl]-1H-pyrazol-1-ylbenzoic acid derivatives as potent anti-gram-positive bacterial agents” (Eur J Med Chem, 2021).
Converted amounts (≈) assume the structure as drawn.

Columns and labels:
[1] = system: Staphylococcus epidermidis; test: Antimicrobial activity against methicillin-resistant Staphylococcus epidermidis ATCC 700296 assessed as bacterial growth inhibitions by CLSI protocol based microdilution method; type: functional
Enterococcus faecalis = test: Antimicrobial activity against vancomycin-susceptible Enterococcus faecalis ATCC 29212 assessed as bacterial growth inhibitions by CLSI protocol based microdilution method
Enterococcus faecium [2] = test: Antimicrobial activity against vancomycin-resistant Enterococcus faecium ATCC 700221 assessed as bacterial growth inhibitions by CLSI protocol based microdilution method; type: functional
Staphylococcus aureus [3] = test: Antimicrobial activity against methicillin-resistant Staphylococcus aureus ATCC 33592 assessed as bacterial growth inhibitions by CLSI protocol based microdilution method; type: functional
Staphylococcus aureus [4] = test: Antimicrobial activity against methicillin-resistant Staphylococcus aureus ATCC 33591 assessed as bacterial growth inhibitions by CLSI protocol based microdilution method; type: functional
Staphylococcus aureus [5] = test: Antimicrobial activity against methicillin-resistant Staphylococcus aureus ATCC 700699 assessed as bacterial growth inhibitions by CLSI protocol based microdilution method; type: functional
Bacillus subtilis = test: Antimicrobial activity against Bacillus subtilis ATCC 6623 assessed as bacterial growth inhibitions by CLSI protocol based microdilution method; type: functional
Procedure, shortened: (§1)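 Broth microdilution starting at 50 µg/ml with 2-fold serial dilutions; run in triplicate.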

Staphylococcus aureus [6] = test: Antimicrobial activity against antibiotic-resistant Staphylococcus aureus BM-2312 assessed as bacterial growth inhibitions by CLSI protocol based microdilution method; type: functional
Staphylococcus aureus [7] = test: Antimicrobial activity against methicillin-susceptible Staphylococcus aureus ATCC 25923 assessed as bacterial growth inhibitions by CLSI protocol based microdilution method; type: functional
Enterococcus faecium [8] = test: Antimicrobial activity against vancomycin-resistant Enterococcus faecium clinical isolate 1091720 by CLSI-based broth microdilution assay; type: functional
Staphylococcus aureus [9] = test: Antimicrobial activity against methicillin-sensitive Staphylococcus aureus ATCC 29213 by CLSI-based broth microdilution assay; type: functional
Enterococcus faecium [10] = test: Antimicrobial activity against vancomycin-resistant Enterococcus faecium clinical isolate 1088168 by CLSI-based broth microdilution assay; type: functional
Staphylococcus aureus [11] = test: Antimicrobial activity against methicillin-sensitive Staphylococcus aureus clinical isolate 1088060 by CLSI-based broth microdilution assay; type: functional; procedure, shortened: as §1
Enterococcus faecium [12] = test: Antimicrobial activity against vancomycin-resistant Enterococcus faecium clinical isolate 1100440 by CLSI-based broth microdilution assay; type: functional
Staphylococcus aureus [13] = test: Antimicrobial activity against methicillin-sensitive Staphylococcus aureus clinical isolate 1088105 by CLSI-based broth microdilution assay; type: functional
Enterococcus faecium [14] = test: Antimicrobial activity against vancomycin-resistant Enterococcus faecium clinical isolate 1094112 by CLSI-based broth microdilution assay; type: functional
Staphylococcus aureus [15] = test: Antimicrobial activity against methicillin-sensitive Staphylococcus aureus clinical isolate 1088626 by CLSI-based broth microdilution assay; type: functional
Enterococcus faecium [16] = test: Antimicrobial activity against vancomycin-resistant Enterococcus faecium clinical isolate 1091563 by CLSI-based broth microdilution assay; type: functional
Enterococcus faecium [17] = test: Antimicrobial activity against vancomycin-resistant Enterococcus faecium clinical isolate 1088051 by CLSI-based broth microdilution assay; type: functional

| SMILES | MIC [1] [µg/mL] | MIC (Enterococcus faecalis) [µg/mL] | MIC (Enterococcus faecium [2]) [µg/mL] | MIC (Staphylococcus aureus [3]) [µg/mL] | MIC (Staphylococcus aureus [4]) [µg/mL] | MIC (Staphylococcus aureus [5]) [µg/mL] | MIC (Bacillus subtilis) [µg/mL] | MIC (Staphylococcus aureus [6]) [µg/mL] | MIC (Staphylococcus aureus [7]) [µg/mL] | MIC (Enterococcus faecium [8]) [µg/mL] | MIC (Staphylococcus aureus [9]) [µg/mL] | MIC (Enterococcus faecium [10]) [µg/mL] | MIC (Staphylococcus aureus [11]) [µg/mL] | MIC (Enterococcus faecium [12]) [µg/mL] | MIC (Staphylococcus aureus [13]) [µg/mL] | MIC (Enterococcus faecium [14]) [µg/mL] | MIC (Staphylococcus aureus [15]) [µg/mL] | MIC (Enterococcus faecium [16]) [µg/mL] | MIC (Enterococcus faecium [17]) [µg/mL] |
| --- | --- | --- | --- | --- | --- | --- | --- | --- | --- | --- | --- | --- | --- | --- | --- | --- | --- | --- | --- |
| O=C(O)c1ccc(-n2cc(CNc3cccc(C(F)(F)F)c3)c(-c3ccc(C(F)(F)F)cc3)n2)cc1 | 1.56 (≈ 3.09 µM) | 6.25 (≈ 12.4 µM) | 1.56 (≈ 3.09 µM) | 0.78 (≈ 1.54 µM) | 0.78 (≈ 1.54 µM) | 0.38 (≈ 0.752 µM) | 0.78 (≈ 1.54 µM) | 1.56 (≈ 3.09 µM) | 1.56 (≈ 3.09 µM) |  |  |  |  |  |  |  |  |  |  |
| O=C(O)c1ccc(-n2cc(CNc3ccc(Br)c(Cl)c3)c(-c3ccc(C(F)(F)F)cc3)n2)cc1 | 0.78 (≈ 1.42 µM) | 1.56 (≈ 2.83 µM) | 0.78 (≈ 1.42 µM) | 0.78 (≈ 1.42 µM) | 0.78 (≈ 1.42 µM) | 0.78 (≈ 1.42 µM) | 0.78 (≈ 1.42 µM) | 0.78 (≈ 1.42 µM) | 0.78 (≈ 1.42 µM) |  |  |  |  |  |  |  |  |  |  |
| O=C(O)c1ccc(-n2cc(CNc3ccc(Cl)cc3)c(-c3ccc(C(F)(F)F)cc3)n2)cc1 | 3.12 (≈ 6.61 µM) | 6.25 (≈ 13.2 µM) | 1.56 (≈ 3.31 µM) | 1.56 (≈ 3.31 µM) | 1.56 (≈ 3.31 µM) | 1.56 (≈ 3.31 µM) | 0.78 (≈ 1.65 µM) | 1.56 (≈ 3.31 µM) | 1.56 (≈ 3.31 µM) |  |  |  |  |  |  |  |  |  |  |
| Cc1ccc(NCc2cn(-c3ccc(C(=O)O)cc3)nc2-c2ccc(C(F)(F)F)cc2)cc1Cl | 1.56 (≈ 3.21 µM) | 3.12 (≈ 6.42 µM) | 0.78 (≈ 1.61 µM) | 0.78 (≈ 1.61 µM) | 0.78 (≈ 1.61 µM) | 0.78 (≈ 1.61 µM) | 0.78 (≈ 1.61 µM) | 0.78 (≈ 1.61 µM) | 0.78 (≈ 1.61 µM) |  |  |  |  |  |  |  |  |  |  |
| O=C(O)c1ccc(-n2cc(CNc3ccc(F)c(Cl)c3)c(-c3ccc(C(F)(F)F)cc3)n2)cc1 | 3.12 (≈ 6.37 µM) | 6.25 (≈ 12.8 µM) | 1.56 (≈ 3.18 µM) | 0.78 (≈ 1.59 µM) | 0.78 (≈ 1.59 µM) | 1.56 (≈ 3.18 µM) | 0.78 (≈ 1.59 µM) | 0.78 (≈ 1.59 µM) | 0.78 (≈ 1.59 µM) |  |  |  |  |  |  |  |  |  |  |
| O=C(O)c1ccc(-n2cc(CNc3cccc(Cl)c3)c(-c3ccc(C(F)(F)F)cc3)n2)cc1 | 3.12 (≈ 6.61 µM) | 12.5 (≈ 26.5 µM) | 0.78 (≈ 1.65 µM) | 1.56 (≈ 3.31 µM) | 0.78 (≈ 1.65 µM) | 0.78 (≈ 1.65 µM) | 0.78 (≈ 1.65 µM) | 1.56 (≈ 3.31 µM) | 1.56 (≈ 3.31 µM) |  |  |  |  |  |  |  |  |  |  |
| C[C@@H](O)[C@H]1C(=O)N2C(C(=O)O)=C(S[C@@H]3CN[C@H](C(=O)N(C)C)C3)[C@H](C)[C@H]12 [MEROPENEM] |  |  |  |  |  |  |  |  |  | 8 (≈ 20.9 µM) | 0.06 (≈ 0.156 µM) | 4 (≈ 10.4 µM) | 0.06 (≈ 0.156 µM) | 4 (≈ 10.4 µM) | 0.12 (≈ 0.313 µM) | 8 (≈ 20.9 µM) | 0.06 (≈ 0.156 µM) | 2 (≈ 5.22 µM) | 2 (≈ 5.22 µM) |
